Bioassay records deposited in PubChem BioAssay by several laboratories.
SR-BI uptake up – enhances SR-BI lipid uptake from DiI-HDL; 0.096% of 320,000 active; activation, % at 12.5 µM; CHO ldlA[mSR-BI] cells, DiI-HDL uptake fluorescence, 3 h; 100 = double the neutral-control signal;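 active = mean replicate activation of at least 60% and every replicate at or above 60%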;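 also: 0% = median plate neutral-control signal and 100% = twice that signal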
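Assay system: CHO ldlA[mSR-BI] cells, LDL receptor-null, SR-BI overexpressing; medium: Ham's F12 with 0.5% BSA, HEPES 25 mM, pH 7.4; also added: DiI-HDL 10 µg/mL; timing: 3 h uptake period with compound, 37 °C; signal: DiI fluorescence, bottom read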
CR mimetic SO – lowers age-related superoxide in aged yeast cells. AID 2690. S. cerevisiae aged cells, superoxide DHE fluorescence; stronger effect = lower value. superoxide response (% of plate mean), % at 10 µM. 0.18% of 330,000 active;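 active = superoxide response under a set limit, about three screen SD below normal, cut at about 65% in these data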;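 also: yeast aged for seven days with compound at 30 °C before DHE staining; 100% = average MFI of all compound-treated wells on the plate with controls excluded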
AHR activator – activators of human aryl hydrocarbon receptor | AHR-responsive luciferase reporter cells, luminescence | 2.5% of 320,000 active | P35869 | activation, % at 5 µM | AID 2796; in the data active = activation above about 47%;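 also: 0% = vehicle wells and 100% = reference agonist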
SMARCA2 activ – activators of SMARCA2 function. AID 652017. 1% of 370,000 active. activation, % at 9.1 µM. MG213 cells, MMTV-luciferase reporter, dexamethasone, overnight; in the data active = activation above about 7.8%;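 also: 0% = vehicle wells and 100% = reference activator wells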
SR-BI DiI inh – mouse SR-BI HDL lipid transfer inhibition; inhibition, % at 12.5 µM; AID 488896; Q61009; 0.96% of 320,000 active; ldlA[mSR-BI] CHO cells, DiI-HDL uptake fluorescence, 3 h;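 active = mean replicate inhibition of at least 70% and a set share of replicates each scoring 70 or more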;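 also: 0% = median of neutral control wells and 100% = median of positive control wells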
Target sequence (Q61009 whole entry, looked up): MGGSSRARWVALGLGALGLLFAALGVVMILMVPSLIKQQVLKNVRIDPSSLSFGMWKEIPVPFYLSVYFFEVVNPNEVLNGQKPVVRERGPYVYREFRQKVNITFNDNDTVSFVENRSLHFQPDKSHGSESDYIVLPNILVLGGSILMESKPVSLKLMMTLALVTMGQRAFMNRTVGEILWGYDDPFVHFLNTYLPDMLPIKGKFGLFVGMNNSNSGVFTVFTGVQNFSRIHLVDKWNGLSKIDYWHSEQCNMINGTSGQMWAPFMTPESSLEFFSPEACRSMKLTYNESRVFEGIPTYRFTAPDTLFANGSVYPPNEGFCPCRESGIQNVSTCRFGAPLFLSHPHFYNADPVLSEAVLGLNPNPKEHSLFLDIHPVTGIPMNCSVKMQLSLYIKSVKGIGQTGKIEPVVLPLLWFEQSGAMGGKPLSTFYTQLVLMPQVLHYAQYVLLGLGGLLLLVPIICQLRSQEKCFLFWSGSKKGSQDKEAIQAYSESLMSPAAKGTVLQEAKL
Hep lipid drop – modulators of hepatic lipid droplet formation; 0.4% of 240,000 active; inhibition, % at 6.5 µM; AML12 mouse hepatocytes, oleate lipid droplets, BODIPY imaging;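 active = lipid droplet intensity inhibited by at least 50%, with more than 500 cells counted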
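Test system: AML12 mouse liver cells; schedule: overnight exposure; technique: high-content imaging of BODIPY-stained droplets and DAPI nuclei; read-out: % inhibition of corrected integrated BODIPY droplet signal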
Numbers without * were called inactive; / = no result shown. An excerpt weighted towards active compounds, which were near 4.3% of everything screened.

SMILES | SR-BI uptake up | CR mimetic SO | AHR activator | SMARCA2 activ | SR-BI DiI inh | Hep lipid drop
O=C(NCCc1ccccc1)c1nc2ncccn2n1 | 37 | 98 | 1 | -3 | -37 | 3
COC(=O)C1=C(C)N(Cc2cccc(C(F)(F)F)c2)C(=NCc2ccc3c(c2)OCO3)NC1c1ccc(Cl)cc1 (configuration not stated) | / | / | / | -2 | / | /
CCOc1ccccc1NC(=O)Cn1nnc(C(=O)NCc2ccco2)c1N | 7 | 96 | 64* | 2 | -7 | /
Cc1c(C(=O)N2CCCCC2)sc(NC(=O)C2CC2)c1C#N | 241* | 103 | 1 | 7 | -241 | /
Cc1cc(-c2csc(N)n2)c(C)n1-c1ccc(Cl)c(Cl)c1 | -70 | 102 | 3 | -1 | 70* | -14
CCC(=O)Nc1ccc(-c2cc(-c3ccccc3)nc(-c3ccc(NC(=O)CC)cc3)n2)cc1 | 103* | 101 | 24 | 1 | -103 | /
C(=N\n1cnnc1)/c1cccc(OCCOc2ccccc2)c1 | -29 | 90 | 64* | 5 | 29 | 11
Oc1ccc2c(ccc3[nH]cnc32)c1 | 32 | 97 | 30 | 3 | -32 | 2
COC(=O)C1=C(C)N(C)C(=NCc2cc(OC)c(OC)c(OC)c2)NC1c1cccc(C(F)(F)F)c1 (configuration not stated) | / | / | / | 0 | / | /
Cc1ccc(C(=O)Nc2nc3ccc(S(C)(=O)=O)cc3s2)o1 | 95* | 90 | 3 | 1 | -95 | -20
COc1ccc(C(=O)Nc2nc(CC(=O)NCCc3cccc(OC)c3)cs2)cc1 | -73 | 103 | 26 | 2 | 73* | /
COc1c(Br)cc(Br)cc1/C=N/NC(=O)c1ccncc1 | -36 | 106 | 57* | 0 | 36 | -19
CCn1c(C(=O)OC)cc2c1ccn2-c1ccc(F)cc1 | -78 | 95 | 39 | 0 | 78* | 3
COC(=O)c1cc2c(c3c4cc(C)ccc4n(S(=O)(=O)c4cccc(C)c4)c13)C(=O)N(Cc1ccc(N(C)C)cc1)C2 | / | / | / | 4 | / | /
CCOc1ccc2oc(=O)cc(C)c2c1 | 4 | 97 | -2 | 1 | -4 | 7
O=C(Nc1nc2ccccc2[nH]1)c1ccccc1O | -11 | 103 | 26 | 6 | 11 | 8
O=C(COc1cccc2cccnc12)N/N=C1\SCC(=O)N1Cc1ccccc1 | -4 | 111 | 52* | -2 | 4 | 14
Cc1ccc(CNc2ccc3c(c2)nc(C)n3C)cc1 | 5 | 98 | 57* | 5 | -5 | 13
O=C(NCCNCCO)c1c(O)c2cccc3c2n(c1=O)CCC3 | -11 | 89 | 58* | 0 | 11 | 2
COc1ccc(CCN2C(=O)c3ccccc3C2c2nnnn2C(C)C)cc1OC (configuration not stated) | / | / | / | -2 | / | /
Cc1cc(N2CCOCC2)n2nc(C)c(-c3ccccc3)c2n1 | -15 | 100 | 27 | 3 | 15 | /
O=C(N/N=C/c1ccccn1)c1c[nH]c2ccccc12 | / | 87 | 57* | 3 | / | 32
CC1(C)Cc2nc3sc(C(=O)NCCCO)c(N)c3cc2CO1 | 16 | 109 | 2 | -2 | -16 | 18
O=C(C(=O)N1CCN(C(=O)c2ccccc2C(F)(F)F)CC1)c1cccc(C(F)(F)F)c1 | / | / | / | -3 | / | /
O=C(NC(=S)Nc1cc([N+](=O)[O-])ccc1Cl)c1ccccc1 | -53 | 111 | 71* | 2 | 53 | 10
SMILES | SR-BI uptake up | CR mimetic SO | AHR activator | SMARCA2 activ | SR-BI DiI inh | Hep lipid drop
O=C(Nc1cccc(-c2csc(Nc3cccc(C(F)(F)F)c3)n2)c1)c1cc([N+](=O)[O-])cc(C(F)(F)F)c1 | -107 | 95 | 36 | 0 | 107* | 47
Cn1nccc1C(=O)Nc1sc2c(c1C#N)CCCC2 | -8 | 113 | 30 | -1 | 8 | -1
COc1ccc(NC(=O)Cn2c3ccc(OC)cc3c3nc4n(c(=O)c32)CCS4)cc1 | -12 | 88 | 1 | -1 | 12 | -13
CN1CC=C(c2ccccc2)N(c2ccc(Cl)cc2)C1=O | / | / | / | -1 | / | /
Cc1nc2ncnn2c(C)c1CCC(=O)N1CCc2ccccc2C1 | -5 | 103 | 1 | 7.9* | 5 | /
CC(C)=CCOc1c2ccoc2c(OCC=C(C)C)c2oc(=O)ccc12 | -12 | 94 | 40 | 2 | 12 | /
COc1cccc2[nH]c3c(N4CCN(Cc5ccc6c(c5)OCO6)CC4)ncnc3c12 | / | 105 | 73* | 1 | / | /
COc1ccc(NC(=O)C2CC(=O)N/C(=N/N=C/c3ccccc3)S2)cc1 (configuration not stated) | 22 | 102 | 1 | 0 | -22 | 16
CCOC1=C2[C@@H](CN(S(=O)(=O)c3ccc(C)cc3)[C@H]2c2cccc3ccccc23)[C@H]2C(=O)N(c3ccccc3)C(=O)[C@H]2C1 | / | / | / | 1 | / | /
O=C(N/N=C/c1ccc2c(c1)OCO2)c1cccnc1 | / | 99 | 55* | 0 | / | 22
OCc1c[nH]c2ccccc12 | -16 | 98 | 53* | -2 | 16 | /
CN(C)c1ccc(C(CNS(=O)(=O)c2ccc(F)cc2)c2c[nH]c3ccccc23)cc1 (configuration not stated) | 2 | 108 | 57* | -2 | -2 | 32
Cc1cc(C)cc(NCc2cc(=O)oc3cc(-c4ccccc4)c(O)cc23)c1 | 12 | 101 | 50* | -3 | -12 | 9
O=C(NNC(=O)c1ccccc1F)c1ccc(-c2ccc(Cl)cc2)o1 | 4 | 118 | 68* | -1 | -4 | /
COc1cc(-c2cc3nc4ccccc4n3c(N)c2C#N)cc(OC)c1OC | / | 115 | 10 | -2 | / | 11
C[C@H]1COc2cc(Br)ccc2S(=O)(=O)N1Cc1cn(Cc2ccc(C(F)(F)F)cc2)nn1 | / | / | / | -4 | / | /
Cc1ccc(Nc2nc(N)c([N+](=O)[O-])c(NCc3ccco3)n2)cc1C | -41 | 107 | 64* | 2 | 41 | 4
Cc1cccc(NC(=O)[C@H]2CC(=O)O[C@@H]2c2ccccc2)c1C | / | / | / | -1 | / | /
Cc1ccc(CNC(=O)c2ccc(N3CCC4(CC3)CC(c3cccc(Br)c3)=NO4)c(NC(=O)c3ccc(Br)cc3)c2)cc1 | -2 | 89 | 4 | 0 | 2 | /
COC(=O)[C@]12C[C@H](CC(=O)NCc3ccc(C)o3)C(=O)N(Cc3ccco3)C1=C[C@H](C(C)(C)C)O[C@@H]2C | / | / | / | -1 | / | /
